The source of these data is ChEMBL document CHEMBL1145995, “Tricyclic benzimidazoles as potent poly(ADP-ribose) polymerase-1 inhibitors” (J Med Chem, 2003).

SMILES strings stand for the structures.

Experiment [1] deals with T1, Poly [ADP-ribose] polymerase 1 (Homo sapiens, UniProt P09874). In words: Inhibitory activity against human full length Poly (ADP-ribose) polymerase 1 at 100 uM. Put shortly:
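Human full-length PARP-1 enzyme assay. Tested at a single concentration of 100 μM, reported as percent inhibition instead of a Ki value.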

Experiment [2] concerns A549. Description: Enhancement factor of 200 uM temozolomide by 0.4 uM PARP inhibitor in A549 cells.
Experiment [3] deals with A549. Description: Concentration that gives 50% growth inhibition (temozolomide alone/ (temozolomide + 0.4 uM of compound)) in A549 cells. The class given is functional, Homo sapiens. Put shortly: (§1)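 A549 cells exposed to temozolomide (TM) or topotecan (TP), each with or without 0.4 μM PARP inhibitor. […] PF50 = GI50 of cytotoxic agent alone ÷ GI50 with inhibitor. Values are the average of two independent experiments.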

Experiment [4] has as its system A549. Description: Concentration that gives 50% growth inhibition (topotecan alone/ (topotecan + 0.4 uM of compound)) in A549 cells. The format is functional, Homo sapiens. Put shortly: as §1
For experiment [5], the system named is LoVo. Description: Potentiation of temozolomide in LoVo cells by 0.40 uM compound (TM). The format is functional, Homo sapiens.
Experiment [6] relates to LoVo. In words: Potentiation of topotecan in LoVo cells, by 0.40 uM compound (TP). The class given is functional, Homo sapiens.
Experiment [7] relates to LoVo. In words: Concentration that gives 50% growth inhibition in LoVo cells, activity expressed as GI50. The class given is functional. To be noted: Homo sapiens.
For experiment [8], the system named is A549. In words: Concentration that gives 50% growth inhibition in A549 cells, activity expressed as PF50 (TM). The format is functional, Homo sapiens. In outline:
as §1

The target of experiment [9] is T1, Poly [ADP-ribose] polymerase 1. In words: Inhibitory activity against human full length Poly (ADP-ribose) polymerase 1.
Experiment [10] relates to A549. In words: Concentration that gives 50% growth inhibition in A549 cells, activity expressed as PF50 (TP) at 0.006 uM. The format is functional, Homo sapiens. Put shortly:
(§2)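 A549 cells given topotecan alone or together with the PARP inhibitor at the listed concentration. PF50 (TP) = GI50 of topotecan alone ÷ GI50 of topotecan with inhibitor.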

Experiment [11] deals with A549. Description: Concentration that gives 50% growth inhibition in A549 cells, activity expressed as PF50 (TP) at 0.03 uM. The format is functional, Homo sapiens. In outline: as §2
In experiment [12] the test system is A549. Description: Percent ADP-ribose polymer formation in presence of MNNG (25 uM) at 0..006 uM compound concentration in A549 cells. The class given is functional, Homo sapiens. In outline: (§3)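 A549 cells treated with vehicle, with 25 μM MNNG, or with 25 μM MNNG plus inhibitor at 0.006–11 μM. ADP-ribose polymer quantified by HPLC and expressed as % of the polymer formed with 25 μM MNNG alone.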

Experiment [13] concerns A549. In words: Percent ADP-ribose polymer formation in presence of MNNG (25 uM) at 0..03 uM compound concentration in A549 cells. The format is functional, Homo sapiens. In outline: as §3
The test system of experiment [14] is A549. Description: Percent ADP-ribose polymer formation in presence of MNNG (25 uM) at 0..15 uM compound concentration in A549 cells. The format is functional, Homo sapiens. Put shortly: as §3
The subject of experiment [15] is A549. In words: Effect on NAD+ depletion (% remaining versus vehicle control) in presence of MNNG (25 uM) at 11 uM compound concentration in A549 cells. The class given is functional, Homo sapiens. In outline:
(§4)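 A549 cells treated with vehicle, with 25 μM MNNG (subtoxic DNA alkylation), or with 25 μM MNNG plus inhibitor at 0.006–11 μM. Cellular NAD+ measured by an enzyme recycling method and expressed as % remaining relative to vehicle-treated cells without DNA damage.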

The subject of experiment [16] is A549. Description: Concentration that gives 50% growth inhibition in A549 cells, activity expressed as PF50 (TP) at 0.15 uM. The format is functional, Homo sapiens. Put shortly: as §2
For experiment [17], the system named is A549. Description: Concentration that gives 50% growth inhibition in A549 cells, activity expressed as PF50 (TP) at 0.4 uM. The format is functional, Homo sapiens. Put shortly:
as §2

Experiment [18] relates to A549. In words: Effect on NAD+ depletion (% remaining versus vehicle control) in presence of MNNG (25 uM) at 0.006 uM compound concentration in A549 cells. The format is functional, Homo sapiens. In outline: as §4
Experiment [19] relates to A549. In words: Effect on NAD+ depletion (% remaining versus vehicle control) in presence of MNNG (25 uM) at 0.03 uM compound concentration in A549 cells. The class given is functional, Homo sapiens. Put shortly: as §4
In experiment [20] the test system is A549. Description: Effect on NAD+ depletion (% remaining versus vehicle control) in presence of MNNG (25 uM) at 0.15 uM compound concentration in A549 cells. The format is functional, Homo sapiens. Put shortly:
as §4

The subject of experiment [21] is A549. In words: Effect on NAD+ depletion (% remaining versus vehicle control) in presence of MNNG (25 uM) at 0.4 uM compound concentration in A549 cells. The class given is functional, Homo sapiens. Put shortly:
as §4

The test system of experiment [22] is A549. Description: Percent ADP-ribose polymer formation in presence of MNNG (25 uM) at 0..4 uM compound concentration in A549 cells. The format is functional, Homo sapiens. In outline: as §3
The test system of experiment [23] is A549. In words: Percent ADP-ribose polymer formation in presence of MNNG (25 uM) at 11 uM compound concentration in A549 cells. The format is functional, Homo sapiens. Put shortly:
as §3

Experiment [24] deals with LoVo. In words: Potentiation of topotecan in LoVo cells by 0.40 uM compound (TP). The class given is functional, Homo sapiens.

T1 sequence (P09874 whole entry): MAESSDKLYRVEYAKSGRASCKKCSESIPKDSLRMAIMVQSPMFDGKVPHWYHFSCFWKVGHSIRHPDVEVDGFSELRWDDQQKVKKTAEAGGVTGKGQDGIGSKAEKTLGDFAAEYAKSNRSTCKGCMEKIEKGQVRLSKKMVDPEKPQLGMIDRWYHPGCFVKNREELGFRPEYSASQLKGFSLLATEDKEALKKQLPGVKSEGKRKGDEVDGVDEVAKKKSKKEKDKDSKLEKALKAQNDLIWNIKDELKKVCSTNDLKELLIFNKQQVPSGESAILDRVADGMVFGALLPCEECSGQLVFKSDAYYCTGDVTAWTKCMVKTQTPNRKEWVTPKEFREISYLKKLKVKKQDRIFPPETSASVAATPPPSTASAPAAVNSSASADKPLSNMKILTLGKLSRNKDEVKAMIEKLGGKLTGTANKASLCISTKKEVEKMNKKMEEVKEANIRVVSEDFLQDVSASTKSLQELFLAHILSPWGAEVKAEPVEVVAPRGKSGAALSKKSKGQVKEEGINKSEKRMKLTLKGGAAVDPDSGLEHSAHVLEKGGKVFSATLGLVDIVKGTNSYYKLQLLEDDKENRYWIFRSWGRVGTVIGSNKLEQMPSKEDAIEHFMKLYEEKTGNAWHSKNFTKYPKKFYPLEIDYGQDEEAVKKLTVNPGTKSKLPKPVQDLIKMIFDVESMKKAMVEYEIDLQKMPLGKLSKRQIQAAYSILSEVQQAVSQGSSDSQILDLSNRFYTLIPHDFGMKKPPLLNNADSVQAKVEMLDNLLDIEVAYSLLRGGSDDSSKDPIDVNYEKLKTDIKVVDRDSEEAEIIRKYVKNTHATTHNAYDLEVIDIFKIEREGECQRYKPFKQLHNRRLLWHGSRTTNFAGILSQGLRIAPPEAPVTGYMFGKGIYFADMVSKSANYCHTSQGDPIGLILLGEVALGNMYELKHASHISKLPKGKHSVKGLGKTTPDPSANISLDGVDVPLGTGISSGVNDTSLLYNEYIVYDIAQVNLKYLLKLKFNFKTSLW

Turning to `CN1CCn2c(-c3cccc4ccccc34)nc3cccc(c32)C1=O`, the inhibition – broadly, the relative decrease from the control value, in per cent – in [1] worked out at 40%. In the experiment on A549 [2], the EF200 is reported as 1.1.
With `O=C1NCCn2c(-c3ccc(Cl)cc3)nc3cccc1c32`, the PF50 with A549 [3] was 1.5; with A549 [4] it was 2; with LoVo [5] it was 2.1; with LoVo [6], 1.5. Besides, in the experiment with LoVo [7], halving of growth (GI50) required 7.9 µM.
Take `Cc1nc2cccc3c2n1CCNC3=O`: the PF50 with A549 [8] was 1.1; in the experiment with A549 [4] it was 1.2. In addition, the Ki – broadly, a dissociation constant, usually derived from enzyme kinetics or from competition with a known ligand – in experiment [9] was 0.045 µM.
On to `O=C1NCCn2c(-c3ccc(CO)cc3)nc3cccc1c32`, for which the EF200 in the experiment on A549 [2] came to 1.5.
Same read-out and setting: next, `O=C1NCCn2c(-c3cccc(CO)c3)nc3cccc1c32`: 1.2.
On to `CN(C)Cc1ccc(-c2nc3cccc4c3n2CCNC4=O)cc1`, for which the PF50 with A549 [10] is given as 1.6; in the experiment with A549 [11], 1.9; with A549 [16], 2.1; in the experiment on A549 [17] it was 2.3; with A549 [3] it was 2.2; in the experiment on A549 [4], 2. For the same compound, the PF50 in the experiment with LoVo [5] is reported as 5.4; in the experiment with LoVo [24] it was 1.7. Moreover, the Formation was found to be 85% with A549 [12]; 38% in the experiment with A549 [13]; 20% in the experiment on A549 [14]; 13% in the experiment with A549 [22]; 5.5% in the experiment with A549 [23]. Also, the Remaining with A549 [15] is reported as 99%; in the experiment with A549 [18] it was 65%; in the experiment on A549 [19], 75%; with A549 [20], 85%; with A549 [21], 88%. In the experiment with LoVo [7], growth was halved (GI50) at 11.2 µM.
Regarding `O=C1NCCn2c(-c3cccc(C(F)(F)F)c3)nc3cccc1c32`, the PF50 with A549 [4] is 1.7.
For the compound `O=C1NCCn2c(-c3ccccc3Cl)nc3cccc1c32`, the PF50 with A549 [4] was determined as 1.3.
On to `CN(C)Cc1cccc(-c2nc3cccc4c3n2CCNC4=O)c1`, for which the PF50 with A549 [3] amounted to 1.4; in the experiment on A549 [4] it was 1.8; with LoVo [5], 2; in the experiment with LoVo [6], 1.5. Further, in the experiment on LoVo [7], the GI50 (usually the concentration that inhibits growth by half) is > 50 µM.
As to `O=C1NCCn2c(-c3ccccc3)nc3cccc1c32`, in the experiment with A549 [4], the PF50 came out at 1.5.
Same read-out and setting: next, `O=C1NCCn2c(-c3cccc4ccccc34)nc3cccc1c32`: 1.4.
